Structures can show the parent of a compound that is named as a salt. d = 2'-deoxy (DNA); r = 2'-OH (RNA)
B1: MBNL1-FL: full length recombinant MBNL1 protein (protein, UniProt Q9NR56 1-388, looked up)
chain: MAVSVTPIRDTKWLTLEVCREFQRGTCSRPDTECKFAHPSKSCQVENGRVIACFDSLKGRCSRENCKYLHPPPHLKTQLEINGRNNLIQQKNMAMLAQQMQLANAMMPGAPLQPVPMFSVAPSLATNASAAAFNPYLGPVSPSLVPAEILPTAPMLVTGNPGVPVPAAAAAAAQKLMRTDRLEVCREYQRGNCNRGENDCRFAHPADSTMIDTNDNTVTVCMDYIKGRCSREKCKYFHPPAHLQAKIKAAQYQVNQAAAAQAAATAAAMTQSAVKSLKRPLEATFDLGIPQAVLPPLPKRPALEKTNGATAVFNTGIFQYQQALANMQLQQHTAFLPPVPMVHGATPATVSAATTSATSVPFAATATANQIPIISAEHLTSHKYVTQM
modifications: full-length

How the values were obtained:
[1] = molecular target: MBNL1-His6/Biot-(CUG)12 binding; test: HTRF binding assay of MBNL1-His6 and Biot-; details: for IC50: read-out: IC50 (μM) HTRF, hit confirmation, 12-point 1:3 titration, 0.3 nM – 57.5 μM, 1536-well, duplicates
Procedure, shortened: (§1)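 Recombinant MBNL1-His6 (IPTG-induced, Ni-agarose purified, desalted, purity-corrected by SYPRO-stained gel) at 20 nM with 20 nM Biot-(CUG)12. Read after 60 min at room temperature, in duplicate points. IC50 from dose-response inhibition fits of three independent experiments.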

(CUG)20 RNA = test: RNA degradation assay; format: biochemical; details: 30 min, assay buffer, 37°C, varying compound concentrations (NF449 up to 800 μM)
Procedure, shortened: (§2)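 5′-32P-labelled RNA was gel-purified, denatured at 85°C for 1 min and slow-cooled to 37°C. At 100 pM it was incubated with varying test compound concentrations in Tris-HCl pH 8.0/NaCl/KCl/MgCl2 assay buffer for 30 min at 37°C. The reaction was stopped with 7.5 M urea/20 mM EDTA and analysed on denaturing 12% PAGE.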

(CAG)20 RNA = test: RNA degradation assay; format: biochemical; details: 30 min, assay buffer, 37°C, varying compound concentrations (NF449 up to 800 μM)
Procedure, shortened: as §2

[2] = tested on: MBNL1-His6/Biot-(CUG)12 binding; test: AlphaScreen binding assay of MBNL1-His6 and Biot-; details: 1536-well format, 4 ul final volume
Procedure, shortened: as §1

(CUG)109 transcript = test: Filter binding assay of MBNL1 constructs to; details: read-out: KD, (CUG)109 binding affinity
Procedure, shortened: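 5′-32P-labelled RNA was denatured at 85°C for 1 min and slow-cooled to 37°C in Tris-HCl pH 8.0/NaCl/KCl/MgCl2 assay buffer. It was incubated with full-length or truncated recombinant MBNL1 for 30 min at 37°C, then captured on a nitrocellulose/Hybond N+ sandwich by slot-blot. Kd came from a one-site binding model over three independent experiments.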

Molecule | IC50 [1] | further results
CC(O)C(C)OC(=O)[C@@H]1C[C@@H]2c3cccc4c3c(cn4C(C)C)C[C@H]2N(C)C1 (some centres unmarked) [LY-53,857 maleate] | 38 µM | 
Cl.Cl.Oc1ccc2c3c1O[C@H]1c4[nH]c5c(c4C[C@@]4(O)[C@@H](C2)N(CC2CC2)CC[C@]314)C[C@@]1(O)[C@H]2Cc3ccc(O)c4c3[C@@]1(CCN2CC1CC1)[C@H]5O4 [nor-Binaltorphimine dihydrochloride] | 21.9 µM | RNA degradation of (CUG)20 ((CUG)20 RNA): significant RNA degradation; RNA degradation of (CAG)20 ((CAG)20 RNA): significant RNA degradation
CN1C[C@H](CNC(=O)OCc2ccccc2)C[C@@H]2c3cccc4c3c(cn4C)C[C@H]21 [Metergoline] | 52 µM | 
CCCN1C[C@H](CSC)C[C@@H]2c3cccc4[nH]cc(c34)C[C@H]21 [Pergolide methanesulfonate] | 24.8 µM | 
O=C(Nc1cc(C(=O)Nc2ccc(S(=O)(=O)O)cc2S(=O)(=O)O)cc(C(=O)Nc2ccc(S(=O)(=O)O)cc2S(=O)(=O)O)c1)Nc1cc(C(=O)Nc2ccc(S(=O)(=O)O)cc2S(=O)(=O)O)cc(C(=O)Nc2ccc(S(=O)(=O)O)cc2S(=O)(=O)O)c1 [NF449 octasodium salt] | 31 µM | 
Cn1ccc2cc(NC(=O)Nc3cccnc3)ccc21 [SB 200646 HCl] | 55.7 µM | 
ssCAG-21: unlabeled mixed RNA/DNA oligo, sequence 5′-rUrArGrCrArGrCrArGrCrArGrCrArGrCrArGrCTT; positive control competitive inhibitor (UAGCAGCAGCAGCAGCAGCTT; sugars from the 5' end r19 d2, backbone not given here) |  | IC50 of inhibition of MBNL1-(CUG)12 binding, HTRF ([1]; 1536-well format, 4 ul final volume): comparable to those obtained from the 384-well assays; IC50 of inhibition of MBNL1-(CUG)12 binding, AlphaScreen [2]: comparable to those obtained from the 384-well assays
B1 |  | Kd ((CUG)109 transcript): 0.00692 ± 0.00078 µM
